C2C12 statin: suppressors of simvastatin-induced myotoxicity in C2C12 myotubes | rescue of ATP level, % at 7.49 µM | 0.78% of 330,000 active | ATP luminescence, 48 h; scaled: DMSO 0, geranylgeraniol control 100;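 active means mean ATP rescue above about 67%, or every replicate alone reaching that limit, limit read from the data, passing the limit was not always enough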;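 further: myotubes were challenged with 10 µM simvastatin during compound exposure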
DENV2 CPE: protects cells from dengue virus 2 cytopathic effect | 1.7% of 350,000 active | CPE inhibition, % at 9.99 µM | AID 651640 | DENV2-infected cells, cytopathic effect rescue, plate reader; in the data active means CPE inhibition above about 20%, passing the limit was not always enough; tested in BHK-21 cells;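 further: 0% = median of neutral control wells and 100% = median of positive control wells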
E-sel inducer: induces E-selectin expression in human endothelial cells | HUVEC E-selectin immunofluorescence imaging; normalized: neutral wells 0, TNF-alpha wells 100 | activation, % at 7.58 µM | AID 686992 | 0.37% of 260,000 active | P16581;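 active means mean E-selectin-positive cell signal at least 10% of the positive control, reached in at least 60% of replicates, without over 20% cell loss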
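Material: HUVEC primary endothelial cells; Amount: 3,000 cells per well; Dosing: single concentration; Medium: EGM-2 growth medium on 0.1% gelatin-coated wells; Read-out basis: percent E-selectin-positive cells; Signal: immunofluorescence imaging; Control set: TNF-alpha, DMSO.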
FGF22 binding: FGF22 (human) thermal shift binding. AID 651658. activity (Tm shift, normalised), % at 9.99 µM. 1.5% of 340,000 active. recombinant FGF22 thermal shift, SYPRO orange fluorescence; percent of sucrose octasulfate shift, DMSO zero. Q9HCT0;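 active means mean Tm shift, scaled 0 neutral to 100 positive control, at about 1.3% or above, every replicate too, limit read from the data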
Target sequence (Q9HCT0 whole entry, looked up): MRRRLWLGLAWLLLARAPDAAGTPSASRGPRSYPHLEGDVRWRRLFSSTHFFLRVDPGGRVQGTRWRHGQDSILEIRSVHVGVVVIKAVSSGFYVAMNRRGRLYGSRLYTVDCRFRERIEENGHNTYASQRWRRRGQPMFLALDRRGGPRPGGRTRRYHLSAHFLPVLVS
PglD inh: blocks C. jejuni PglD acetyltransferase activity. purified PglD enzyme, DTNB colorimetric CoA detection. inhibition, % at 12.5 µM. 0.098% of 360,000 active. AID 602405; in the data active means inhibition above about 16%, passing the limit was not always enough
Xi reactivation: X-chromosome reactivation activator | activation, % at 7.58 µM | 0.055% of 360,000 active | XiGFP mouse fibroblasts, % GFP-positive cells imaging, 3 d; cells co-treated with 5-aza-dC sensitizer; scaled so ellipticine positive control = 100%;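 active means mean normalized replicate activation at least 10% and every replicate at or above 10%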;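 further: 0% = median of on-plate neutral control wells and 100% = ellipticine 6 µM median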
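material = 68-5-11 XiGFP fibroblast line | medium = DMEM plus 5-aza-dC sensitizer | schedule = 3 days compound exposure | benchmarks = positive control ellipticine, 6 µM final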
Active calls of the source: *; . = no result shown. A selection: hits, their analogues and other compounds. The true share with any hit is near 3.3%.

SMILES	C2C12 statin	DENV2 CPE	E-sel inducer	FGF22 binding	PglD inh	Xi reactivation
CCOC(=O)c1c(C)[nH]c(C)c1C(=O)COC(=O)c1cc(OC)cc(OC)c1	.	.	-0.5	58.8*	.	0.0
Cn1c2c(c(=O)n(C)c1=O)CN(Cc1ccc3c(c1)OCO3)CN2	112.5*	.	.	.	15.9	.
Fc1ccc(NC(=S)N2CCN(c3cccc(C(F)(F)F)c3)CC2)cc1	.	4.7	147.8*	-0.4	.	0.1
CC(C)NC(=O)N(C)C[C@@H]1Oc2ccc(NC(=O)c3ccncc3)cc2C(=O)N([C@H](C)CO)C[C@H]1C	-6.9	-4.6	-0.1	0.2	-0.6	0.0
O=C(c1cccnc1)N1C[C@@H]2[C@H](c3ccccc31)[C@H](CO)N2C(=O)C1CCCC1	9.1	-7.4	-0.3	0.3	9.6	0.4
C/C=C/c1ccc([C@H]2[C@@H](CO)N(C(=O)C3CCC3)[C@H]2CNC(=O)NC(C)C)cc1	3.7	-13.3	-0.5	.	0.8	0.6
Cc1noc(C)c1S(=O)(=O)N(C)C[C@@H]1Oc2ccc(NC(=O)Nc3ccc4c(c3)OCO4)cc2CC(=O)N([C@@H](C)CO)C[C@H]1C	.	13.0	-4.5	.	.	0.0
COc1ccccc1CN(Cc1cc2cc(C)ccc2[nH]c1=O)Cc1nnnn1Cc1ccco1	0.6	.	.	.	5.5	.
COc1ccc2c3c([nH]c2c1)[C@H](CO)N(C)CC31CN(C(=O)C2CC2)C1	.	44.8*	-0.1	0.0	.	0.1
O=C(Nc1ccc(Br)cc1)C1CCCN1S(=O)(=O)c1cccs1 (stereo not given)	139.3*	.	.	.	-12.2	.
Cc1ccc2nc(NC(=O)CSc3ncnc4c3oc3ccccc34)sc2c1	.	-5.4	82.3*	0.1	-0.5	0.1
CC(=O)N1CC2(C1)[C@@H](c1ccc(-c3ccc(C#N)cc3)cc1)[C@@H](CO)N2CCC(F)(F)F	.	-10.9	-0.1	-0.1	.	0.2
O=C(NCCc1ccccc1)C1CCN(S(=O)(=O)N2CCOCC2)CC1	9.0	-3.4	.	43.8*	-1.9	0.0
O=[N+]([O-])c1cccc(C=Nc2cc3c(cc2Br)OCCO3)c1	.	44.3*	.	-0.3	.	0.3
CCN(CCn1cccn1)Cc1nc(-c2ccc(OC)cc2)no1	1.8	-4.6	.	43.1*	6.8	0.2
C[C@@H]1CN([C@@H](C)CO)C(=O)c2c(c3ccccc3n2C)-c2ccccc2CO[C@@H]1CN(C)Cc1ccccc1	.	.	.	.	.	-0.1
CCc1nc2ccccc2c(C(=O)Oc2ccc(C(=O)OC)cc2)c1C	2.8	7.7	.	43.9*	-1.2	0.0
OC(Cc1ccncc1)c1ccccc1Cl (stereo not given)	-1.8	7.9	1.0	43.4*	.	0.2
CCOC(=O)Cc1ccc(NC(=O)c2cccc([N+](=O)[O-])c2)cc1	15.2	3.0	0.5	-0.2	-2.6	0.7
C[C@H]1CN([C@@H](C)CO)C(=O)c2cc(NS(C)(=O)=O)ccc2O[C@@H]1CN(C)Cc1ccc(C(F)(F)F)cc1	-23.7	10.7	-2.5	0.7	3.2	0.4
COCC#Cc1cnc2c(c1)C(=O)N([C@H](C)CO)C[C@@H](C)[C@H](CN(C)C)O2	3.7	-2.5	0.3	-0.1	0.1	-1.1
CC1(C)Cc2ccccc2C(C(Cc2ccccc2)C(N)=O)=N1 (stereo not given)	-3.4	1.8	0.3	43.0*	0.4	0.0
Cc1ccc(-c2nc(N3CCN(C)CC3)c3ccccc3n2)cc1	5.5	24.9*	2.5	0.3	6.2	0.1
C[C@H](CO)N1C[C@H](C)[C@H](CN(C)C)Oc2cc(C#CC(C)(C)O)ccc2S1(=O)=O	9.9	12.9	-0.4	-0.1	3.7	0.1
CCN(CCCNC(=O)C1CCC(=O)N1C(C)C)c1cccc(C)c1 (stereo not given)	125.9*	.	.	.	-0.4	.
C[C@H]1CN(C)C(=O)Cc2ccccc2O[C@H]1CN(C)C(=O)OC(C)(C)C	.	.	.	.	.	0.3
